Measurements reported in ChEMBL document CHEMBL1126698, “Synthesis and amnesia-reversal activity of a series of 7- and 5-membered 3-acylamino lactams” (1993).

What was measured:
Assay type in all cases: functional
[1] = test system: Mus musculus; assay: Amnesia-reversal activity in ECS-induced amnesia model of mice at 10 mg/kg i.p.; conditions: route intraperitoneal
Procedure, shortened: (§1)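 Male CD1 mice (24–28 g), step-through passive avoidance. Amnesia induced by ECS through auricular electrodes (20 mA, 0.6 ms pulses, 0.5 s, 50 Hz) immediately after the acquisition trial. Compound given ip 30 min before acquisition, at doses equimolar to 1 or 10 mg/kg Piracetam. Retention latency capped at 300 s. AA = CI(treated)/CI(sham) × 100, with CI derived from Mann-Whitney U versus amnesic controls.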

[2] = test system: Mus musculus; assay: Amnesia-reversal activity in scopolamine-induced amnesia model of mice at 1 mg/kg i.p.; conditions: route intraperitoneal
Procedure, shortened: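 Step-through passive avoidance in male CD1 mice (24–28 g). Scopolamine hydrobromide 1.5 mg/kg sc given 15 min before the acquisition trial. Test substance given ip 30 min before acquisition at a dose equimolar to 1 mg/kg Piracetam. Retention latency end point 300 s. AA is the treated-to-sham ratio of confrontation indices (×100), each index computed from Mann-Whitney U against the scopolamine-only group.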

[3] = test system: Mus musculus; assay: Amnesia-reversal activity in ECS-induced amnesia model of mice at 1 mg/kg i.p.; conditions: route intraperitoneal; procedure, shortened: as §1
[4] = test system: Mus musculus; assay: Amnesia-reversal activity evaluated in ECS-induced amnesia model of mice at a dose of 1 mg/kg
Procedure, shortened: (§2)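 Male CD1 mice (24–28 g), step-through passive avoidance, retention end point 300 s. ECS via auricular electrodes (20 mA, 0.6 ms pulses, 0.5 s, 50 Hz) immediately after the acquisition trial. Compounds given ip 30 min before acquisition at doses equimolar to 1, 10 (and 100 for references) mg/kg Piracetam. Retention latency vs control by Mann-Whitney U. AA = CI treated/CI sham ×100.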

[5] = test system: Mus musculus; assay: Amnesia-reversal activity evaluated in scopolamine-induced amnesia model of mice at a dose of 1 mg/kg
Procedure, shortened: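 Male CD1 mice (24–28 g), step-through passive avoidance, retention end point 300 s. Scopolamine hydrobromide 1.5 mg/kg sc 15 min before acquisition. Compounds given ip 30 min before acquisition at a dose equimolar to 1 mg/kg Piracetam. Retention latency vs control by Mann-Whitney U. AA = CI treated/CI sham ×100.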

[6] = test system: Mus musculus; assay: Amnesia-reversal activity evaluated in ECS-induced amnesia model of mice at a dose of 10 mg/kg; procedure, shortened: as §2
[7] = test system: Mus musculus; assay: Amnesia-reversal activity (AA) evaluated in ECS-induced amnesia model of mice at a dose of 100 mg/kg; procedure, shortened: as §2

SMILES: O=C(CN1CCCC1=O)NC1CCCCNC1=O (stereo not drawn)
- AA [1]: 0
- AA [2]: 21
- AA [3]: 10

SMILES: COC(=O)CN1CCCC[C@H](NC(=O)CCCc2ccccc2)C1=O
- AA [4]: 0
- AA [5]: 0
- AA [6]: 0

SMILES: O=C(CCCc1ccccc1)N[C@H]1CCCCN(CCO)C1=O
- AA [1]: 20
- AA [2]: 12
- AA [3]: 7

SMILES: NC(=O)CN1CCCC[C@H](NC=O)C1=O
- AA [1]: 9
- AA [2]: 0
- AA [3]: 55

SMILES: O=CCN1CCCC[C@H](NC(=O)CCCc2ccccc2)C1=O
- AA [4]: 0
- AA [5]: 26
- AA [6]: 25

SMILES: O=C(N[C@@H]1CCCCNC1=O)c1cccc(C(F)(F)F)c1
- AA [1]: 0
- AA [2]: 15
- AA [3]: 21

SMILES: N[C@H]1CCNC1=O
- AA [4]: 24
- AA [5]: 0
- AA [6]: 0

SMILES: N[C@H]1CCCCNC1=O
- AA [4]: 37
- AA [5]: 47
- AA [6]: 26

SMILES: O=C(NC1CCCCNC1=O)c1cccc(C(F)(F)F)c1 (stereo not drawn)
- AA [1]: 17
- AA [2]: 65
- AA [3]: 18

SMILES: COc1ccc(C(=O)NC2CCCCNC2=O)cc1 (stereo not drawn)
- AA [1]: 37
- AA [2]: 0
- AA [3]: 37

SMILES: O=C(CCCc1ccccc1)NC1CCCCNC1=O (stereo not drawn)
- AA [1]: 0
- AA [2]: 5
- AA [3]: 0

SMILES: O=C1NCCCCC1NC(=O)[C@@H]1CCCN1C(=O)OCc1ccccc1 (stereo partly drawn)
- AA [2]: 27
- AA [3]: 0

SMILES: NC(=O)CN1CCCC[C@H](NC(=O)CCCc2ccccc2)C1=O
- AA [1]: 0
- AA [2]: 0
- AA [3]: 0

SMILES: O=C(NC1CCNC1=O)c1cccc(C(F)(F)F)c1 (stereo not drawn)
- AA [1]: 58
- AA [2]: 0
- AA [3]: 51

SMILES: O=CN[C@H]1CCCCN(CCO)C1=O
- AA [1]: 61
- AA [2]: 7
- AA [3]: 46

SMILES: COC(=O)CN1CCCC[C@H](NC=O)C1=O
- AA [1]: 9
- AA [2]: 0
- AA [3]: 0

SMILES: O=CNC1CCCCNC1=O (stereo not drawn)
- AA [1]: 55
- AA [2]: 49
- AA [3]: 71

SMILES: COc1cc(C(=O)NC2CCCCNC2=O)cc(OC)c1OC (stereo not drawn)
- AA [1]: 42
- AA [2]: 0
- AA [3]: 31

SMILES: O=CNC1CCNC1=O (stereo not drawn)
- AA [4]: 53
- AA [5]: 0
- AA [6]: 9

SMILES: CC(=O)NC1CCCCNC1=O (stereo not drawn)
- AA [1]: 14
- AA [2]: 39
- AA [3]: 7

SMILES: N[C@@H]1CCCCNC1=O
- AA [4]: 0
- AA [5]: 44
- AA [6]: 25

SMILES: COc1ccc(C(=O)N2CCCC2=O)cc1 [ANIRACETAM]
- AA [7]: 83
- AA [1]: 0
- AA [2]: 18
- AA [3]: 29

SMILES: NC(=O)CN1CC(O)CC1=O (stereo not drawn) [OXIRACETAM]
- AA [7]: 57
- AA [1]: 8
- AA [2]: 0
- AA [3]: 31

SMILES: NC(=O)CN1CCCC1=O [PIRACETAM]
- AA [7]: 39
- AA [1]: 0
- AA [3]: 0
